In ChEMBL document CHEMBL4680079, “Discovery of a Quinoline-4-carboxamide Derivative with a Novel Mechanism of Action, Multistage Antimalarial Activity, and Potent in Vivo Efficacy” (J Med Chem, 2016):
Converted amounts (≈) assume the structure as drawn.

Tests used:
Plasmodium falciparum = assay: Antiplasmodial activity against chloroquine-sensitive Plasmodium falciparum 3D7 infected in human red blood cells assessed as growth inhibition by SYBR Green fluorescence assay; type: functional, organism-based, RBC; details: 3D7, Erythrocyte
Method in brief: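 P. falciparum 3D7 grown in 5% human red cells in RPMI 1640 (pH 7.3) with 0.5% Albumax II, hypoxanthine and gentamicin at 37°C under 1% O₂/3% CO₂. Growth measured by SYBR green fluorescence (ex 485/em 528 nm), with mefloquine as assay control. EC50 calculated.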

MRC5 = assay: Antiproliferative activity against human MRC5 cells assessed as reduction in cell viability after 68 hrs by resazurin dye based fluorescence assay; details: MRC5, 68 h
Method in brief: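 MRC-5 fibroblasts plated overnight as monolayers, exposed to compound pre-diluted in MEM for 68 h. Resazurin then added (final 50 μM) for 3 h, fluorescence read at ex 528/em 590 nm. Signal converted to % inhibition against high- and no-inhibition controls. Plates accepted at Z' > 0.5.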

[1] = Intrinsic clearance in CD1 mouse liver microsomes at 0.5 uM in presence of NADPH incubated upto 30 mins by UPLC-MS/MS analysis; type: ADME, Microsome; details: 0.5 h
Method in brief: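 Compound at 0.5 μM incubated with female CD1 mouse, male Sprague-Dawley rat or pooled human liver microsomes (0.5 mg/mL, 50 mM potassium phosphate, pH 7.4). Reaction started with excess NADPH. Samples taken at 0-30 min, quenched in acetonitrile, analysed by UPLC-MS/MS. Verapamil used as control, single time course.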

[2] = Kinetic aqueous solubility of the compound by laser nephelometry; type: physicochemical; details: read-out: Kinetic_solubility
Method in brief: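 Kinetic solubility measured by laser nephelometry. DMSO serial dilutions diluted into water to give final 100–5 μg/mL at 1.0% DMSO. Read immediately, in triplicate aliquots.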

[3] = Permeability of the compound at 10 uM incubated for 5 hrs by UPLC-MS/MS analysis based PAMPA method; type: ADME; details: read-out: permeability
Method in brief: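 PAMPA run on a lipid-oil-lipid tri-layer filter at pH 7.4. Compound at 10 μM in PBS (DMSO ≤5%) in donor wells, PBS in acceptor wells, kept 5 h at room temperature. Both compartments quantified by UPLC-MS/MS. Data accepted only when recovery exceeded 70%.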

CLH [1] [mL/min/g]	solubility kinetic [2] [µM]	Papp at 5 h, 10 µM [3] [×10⁻⁶ cm/s]	SMILES	EC50 (Plasmodium falciparum) [µM]	EC50 (MRC5) [µM]
0.5	220 (≈ 100 µg/mL)	–	O=C(NCCN1CCCC1)c1cc(N2CCC(N3CCOCC3)CC2)nc2ccc(F)cc12	0.68	25
1.1	262 (≈ 100 µg/mL)	–	Cc1ccc(-c2cc(C(=O)NCCCN(C)C)c3cc(Cl)ccc3n2)cc1	6.7	6
–	–	–	Cc1ccc(-c2cc(C(=O)Nc3cccnc3)c3ccccc3n2)cc1	0.99	> 50
–	–	–	O=C(NCCN1CCCC1)c1cc(-c2cccc(CN3CCOCC3)c2)nc2ccc(F)cc12	11	–
–	–	–	O=C(NCCN1CCCC1)c1cc(NCCN2CCCCC2)nc2ccc(F)cc12	8.9	19
–	–	–	Cc1ccc(-c2cc(C(=O)NCCN3CCN(C)CC3)c3cc(Cl)ccc3n2)cc1	3.3	8
< 0.5	> 210	–	O=C(NCCN1CCOCC1)c1cc(-c2ccc(CN3CCOCC3)cc2)nc2ccc(F)cc12	0.012	–
5.3	39 (≈ 16.3 µg/mL)	–	Cc1ccc(-c2cc(C(=O)Nc3cccnc3)c3cc(Br)ccc3n2)cc1	0.12	21
–	–	–	Cc1cc(Nc2cc(C(=O)NCCN3CCCC3)c3cc(F)ccc3n2)on1	> 50	> 50
2.1	13 (≈ 5.12 µg/mL)	–	Cc1ccc(-c2cc(C(=O)NCCN3CCCC3)c3cc(Cl)ccc3n2)cc1	0.44	7
–	–	–	Cc1ccc(-c2cc(C(=O)Nc3cccnc3)c3cc(Cl)ccc3n2)cc1	0.29	21
–	–	–	O=C(NCCN1CCCC1)c1cc(N2CCn3ccnc3C2)nc2ccc(F)cc12	5.8	> 50
–	–	–	Cc1ccc(-c2cc(C(=O)NCCN(C)C)c3cc(Cl)ccc3n2)cc1	1.2	9
–	–	–	O=C(NCCN1CCCC1)c1cc(-c2ccc(C(=O)N3CCOCC3)cc2)nc2ccc(F)cc12	0.14	> 50
2.3	210 (≈ 99.1 µg/mL)	–	O=C(NCCN1CCCC1)c1cc(N2CCC(N3CCOCC3)CC2)nc2ccc(Cl)cc12	0.15	13
–	–	5.8	O=C(NCCN1CCC(F)CC1)c1cc(NCCCN2CCOCC2)nc2ccc(F)cc12	0.9	–
–	–	–	O=C(NCCN1CCCC1)c1cc(-c2ccc(N3CCOCC3)cc2)nc2ccc(F)cc12	0.6	17
–	–	–	O=C(NCCN1CCCC1)c1cc(NCCN2CCOCC2)nc2ccc(F)cc12	0.19	50
3.4	180 (≈ 67.9 µg/mL)	–	Cc1ccc(-c2cc(C(=O)NCCN3CCCC3)c3cc(F)ccc3n2)cc1	0.7	9
11	12 (≈ 4.92 µg/mL)	–	Cc1ccc(-c2cc(C(=O)NCCN3CCOCC3)c3cc(Cl)ccc3n2)cc1	3.6	26
–	–	12	O=C(NCCN1CCCC(F)(F)C1)c1cc(NCCCN2CCOCC2)nc2ccc(F)cc12	36	–
8.6	36 (≈ 12.9 µg/mL)	–	Cc1ccc(-c2cc(C(=O)Nc3cccnc3)c3cc(F)ccc3n2)cc1	0.35	50
–	–	–	Cc1ccc(-c2cc(C(=O)NCCN3CCCCC3)c3cc(Cl)ccc3n2)cc1	0.32	7
–	–	–	CN1CCN(c2cc(C(=O)NCCN3CCCC3)c3cc(F)ccc3n2)CC1	34	20
–	–	–	CN(C)c1ccc(-c2cc(C(=O)NCCN3CCCC3)c3cc(F)ccc3n2)cc1	0.81	10
–	–	–	O=C(NCCN1CCCC1)c1cc(NCCC2CCOCC2)nc2ccc(F)cc12	0.002	> 50
–	–	2.4	O=C(NCCN1CCOCC1)c1cc(NCCCN2CCOCC2)nc2ccc(F)cc12	2.5	–
–	–	9.4	O=C(NCCN1CCC(F)(F)CC1)c1cc(NCCCN2CCOCC2)nc2ccc(F)cc12	15	–
–	–	8.9	O=C(NCCN1CCC(F)(F)C1)c1cc(NCCCN2CCOCC2)nc2ccc(F)cc12	18	–
